Legend:
A-427 = assay: Cytotoxicity against A-427 nonsmall lung cell line using MTT colorimetric assay; type: functional, cell-based; details: Homo sapiens
Outline: (§1)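 Human tumour lines from ATCC were grown at 37 °C in sealed dishes in MEM with 5% FCS. Cells were seeded at 40000 cells/mL in 96-well plates and left 24 h to plate. Each drug was then tested at six concentrations from 10^-5 to 10^-9 M. Growth was read by colorimetric MTT assay.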

U-87 MG = assay: Cytotoxicity against U-87 MG glioblastomas using MTT colorimetric assay; type: functional, cell-based, U-87MG ATCC; details: Homo sapiens; outline: as §1
HCT-15 = assay: Cytotoxicity against HCT-15 colon cell line using MTT colorimetric assay; type: functional, cell-based; details: Homo sapiens; outline: as §1
U373 MG = assay: Cytotoxicity against U-373 MG glioblastomas using MTT colorimetric assay; type: functional, cell-based, U-373MG ATCC; details: Homo sapiens; outline: as §1
J82 = assay: Cytotoxicity against J82 bladder cell lines using MTT colorimetric assay; type: functional, cell-based; details: Homo sapiens; outline: as §1
T47D = assay: Cytotoxicity against Breast cancer cell line T-47D using MTT colorimetric assay; type: functional, cell-based; details: Homo sapiens; outline: as §1
PC-3 = assay: Cytotoxicity against prostate cell line PC-3 using MTT colorimetric assay; type: functional, cell-based; details: Homo sapiens; outline: as §1
[1] = Evaluated in vivo for maximum tolerated dose and found to be nontoxic; type: ADME, organism-based
LoVo = assay: Cytotoxicity measured on LoVo colon cell line using MTT colorimetric assay; type: functional, cell-based; details: Homo sapiens; outline: as §1
MCF7 = assay: Cytotoxicity against Breast cancer cell line MCF-7 using MTT colorimetric assay; type: functional, cell-based; details: Homo sapiens; outline: as §1
A549 = assay: Cytotoxicity against A549 nonsmall lung cell line using MTT colorimetric assay; type: functional, cell-based; details: Homo sapiens; outline: as §1
T-24 = assay: Cytotoxicity against T24 bladder cell lines using MTT colorimetric assay; type: functional, cell-based; details: Homo sapiens; outline: as §1
A 172 = assay: Cytotoxicity against A-172 glioblastomas using MTT colorimetric assay; type: functional, cell-based; details: Homo sapiens; outline: as §1

Row | SMILES | IC50 (A-427) [µM] | IC50 (U-87 MG) [µM] | IC50 (HCT-15) [µM] | IC50 (U373 MG) [µM] | IC50 (J82) [µM] | IC50 (T47D) [µM] | IC50 (PC-3) [µM] | MTD [1] [mg/kg] | IC50 (LoVo) [µM] | IC50 (MCF7) [µM] | IC50 (A549) [µM] | IC50 (T-24) [µM] | IC50 (A 172) [µM]
1 | COc1ccc(-c2cc3c(OC)cc(OC)cc3n(C)c2=S)cc1 | > 10 | > 10 | > 10 | > 10 | > 10 | > 10 | > 10 | 160 | > 10 | > 10 | > 10 | > 10 | > 10
2 | COc1ccc(-c2cc3c(OC)cc(OC)cc3n(CC(=O)OCc3ccccc3)c2=O)cc1 | > 10 | > 10 | > 10 | > 10 | > 10 | > 10 | > 10 | 160 | > 10 | > 10 | > 10 | > 10 | > 10
3 | CCOC(=O)Cn1c(=O)c(-c2ccc(OC)cc2)cc2c(OC)cc(OC)cc21 | > 10 | > 10 | > 10 | > 10 | > 10 | > 10 | > 10 | 160 | > 10 | > 10 | > 10 | > 10 | > 10
4 | COc1cc(OC)c2cc(-c3ccc(O)cc3)c(=O)n(C)c2c1 | > 10 | > 10 | > 10 | > 10 | > 10 | > 10 | > 10 | 160 | > 10 | > 10 | > 10 | > 10 | > 10
5 | COc1ccc(-c2cc3c(OC)cc(OC)cc3n(CC(=O)O)c2=O)cc1 | > 10 | > 10 | > 10 | > 10 | > 10 | > 10 | > 10 | 160 | > 10 | > 10 | > 10 | > 10 | > 10
6 | COc1ccc(-c2cc3c(OC)cc(OC)c4c3n(c2=O)CCC4=O)cc1 | > 10 | > 10 | > 10 | > 10 | > 10 | > 10 | > 10 | 160 | > 10 | > 10 | > 10 | > 10 | > 10
7 | COc1ccc(-c2cc3c(OC)cc(OC)cc3n(CCC#N)c2=O)cc1 | > 10 | > 10 | > 10 | > 10 | > 10 | > 10 | > 10 | 160 | > 10 | > 10 | > 10 | > 10 | > 10
8 | COc1ccc(-c2cc3c(OC)cc(OC)cc3n(CCCC#N)c2=O)cc1 | > 10 | > 10 | > 10 | > 10 | > 10 | > 10 | > 10 | 160 | > 10 | > 10 | > 10 | > 10 | > 10
9 | COc1cc(OC)c2cc(-c3ccccc3)c(O)nc2c1 | > 10 | > 10 | > 10 | > 10 | > 10 | > 10 | > 10 | 160 | > 10 | > 10 | > 10 | > 10 | > 10
10 | Oc1ccc(-c2cc3c(O)cc(O)cc3nc2O)cc1 | > 10 | > 10 | > 10 | > 10 | > 10 | > 10 | > 10 | 160 | > 10 | > 10 | > 10 | > 10 | > 10
11 | COc1ccc(-c2cc3c(OC)cc(OC)cc3n(CCN(C)C)c2=O)cc1 | > 10 | > 10 | > 10 | > 10 | > 10 | > 10 | > 10 | 160 | > 10 | > 10 | > 10 | > 10 | > 10
12 | COc1ccc(-c2cc3c(OC)cc(OC)cc3n(C)c2=O)cc1 | > 10 | > 10 | > 10 | > 10 | > 10 | > 10 | > 10 | 160 | > 10 | > 10 | > 10 | > 10 | 
13 | COc1ccc(-c2cc3cccc(OC)c3nc2O)cc1 | > 10 | > 10 | > 10 | > 10 | > 10 | > 10 | > 10 | 160 | > 10 | > 10 | > 10 | > 10 | > 10
14 | COc1ccc(-c2cc3c(OC)cc(OC)cc3nc2O)cc1 |  |  |  |  |  |  |  | 160 |  |  |  |  | 
15 | COc1ccc(-c2cc3c(OC)cc(OC)cc3n(CC#N)c2=O)cc1 | > 10 | > 10 | > 10 | > 10 | > 10 | > 10 | > 10 | 160 | > 10 | > 10 | > 10 | > 10 | > 10
16 | COc1ccc(-c2cc3c(OC)cc(OC)cc3n(C)/c2=N\Nc2ccccn2)cc1 | > 10 | > 10 | > 10 | > 10 | > 10 | > 10 | > 10 | 160 | > 10 | > 10 | > 10 | > 10 | > 10
17 | CCN(CC)C(=O)CCn1c(=O)c(-c2ccc(OC)cc2)cc2c(OC)cc(OC)cc21 | > 10 | > 10 | > 10 | > 10 | > 10 | > 10 | > 10 | 160 | > 10 | > 10 | > 10 | > 10 | > 10
18 | CC(=O)Oc1ccc(-c2cc3c(OC(C)=O)cc(OC(C)=O)cc3n(C)c2=O)cc1 | > 10 | > 10 | > 10 | > 10 | > 10 | > 10 | > 10 | 160 | > 10 | > 10 | > 10 | > 10 | > 10
19 | COc1ccc(-c2cc3c(OC)cc(OC)cc3n(C)/c2=N\Nc2ccccc2)cc1 | > 10 | > 10 | > 10 | > 10 | > 10 | > 10 | > 10 | 160 | > 10 | > 10 | > 10 | > 10 | > 10
20 | COc1cc(OC)c2cc(-c3ccc(OC(C)=O)cc3)c(=O)n(C)c2c1 | > 10 | > 10 | > 10 | > 10 | > 10 | > 10 | > 10 | 160 | > 10 | > 10 | > 10 | > 10 | > 10
21 | COc1cc(OC)c2cc(-c3ccc(OCc4ccccc4)cc3)c(O)nc2c1 | > 10 | > 10 | > 10 | > 10 | > 10 | > 10 | > 10 | 160 | > 10 | > 10 | > 10 | > 10 | > 10
22 | COc1cc(OC)c2cc(-c3ccc(O)cc3)c(O)nc2c1 | > 10 | > 10 | > 10 | > 10 | > 10 | > 10 | > 10 | 160 | > 10 | > 10 | > 10 | > 10 | > 10
23 | COc1cccc2cc(-c3ccccc3)c(O)nc12 | > 10 | > 10 | > 10 | > 10 | > 10 | > 10 | > 10 | 160 | > 10 | > 10 | > 10 | > 10 | > 10
24 | Cn1c(=O)c(-c2ccc(O)cc2)cc2c(O)cc(O)cc21 | > 10 | > 10 | > 10 | > 10 | > 10 | > 10 | > 10 | 160 | > 10 | > 10 | > 10 | > 10 | > 10
